From ChEMBL document CHEMBL2331366, “Bioactive indole alkaloids and phenyl ether derivatives from a marine-derived Aspergillus sp. Fungus” (J Nat Prod, 2013)
Converted amounts (≈) assume the structure as drawn. The source made the active and inactive calls. The calls are words filed in the database; no cut-off is given here.

Tests used:
HL-60 = experiment: Cytotoxicity against human HL60 cells assessed as inhibition of cell viability by MTT assay; assay type: functional, cell-based
K562 = experiment: Cytotoxicity against human K562 cells assessed as inhibition of cell viability by MTT assay; assay type: functional, cell-based
Vibrio anguillarum = experiment: Antibacterial activity against Vibrio anguillarum ATCC 19019 assessed as growth inhibition; assay type: functional
How it was run: (§1)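 In vitro antibacterial test against each listed strain. Activity is reported as MIC (μM), with ciprofloxacin as the positive control.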

Vibrio parahaemolyticus = experiment: Antibacterial activity against Vibrio parahaemolyticus ATCC 17802 assessed as growth inhibition; assay type: functional; how it was run: as §1
Staphylococcus aureus = experiment: Antibacterial activity against Staphylococcus aureus ATCC 27154 assessed as growth inhibition; assay type: functional; how it was run: as §1
Pseudomonas putida = experiment: Antibacterial activity against Pseudomonas putida ATCC 17848 assessed as growth inhibition; assay type: functional; how it was run: as §1
[1] = system: Staphylococcus epidermidis; experiment: Antibacterial activity against Staphylococcus epidermidis ATCC 12228 assessed as growth inhibition; assay type: functional; how it was run: as §1
[2] = system: Staphylococcus epidermidis; experiment: Ratio of ciprofloxacin MIC to compound MIC for Staphylococcus epidermidis ATCC 12228; assay type: functional
Bacillus cereus = experiment: Antibacterial activity against Bacillus cereus ACCC 11077 assessed as growth inhibition; assay type: functional, organism-based; how it was run: as §1
Micrococcus = experiment: Antibacterial activity against Micrococcus tetragenus ATCC 13623 assessed as growth inhibition; assay type: functional, organism-based; how it was run: as §1
Escherichia coli = experiment: Antibacterial activity against Escherichia coli ATCC 25922 assessed as growth inhibition; assay type: functional, organism-based; how it was run: as §1

SMILES | IC50 (HL-60) [µM] | IC50 (K562) [µM] | MIC (Vibrio anguillarum) [µM] | MIC (Vibrio parahaemolyticus) [µM] | MIC (Staphylococcus aureus) [µM] | MIC (Pseudomonas putida) [µM] | MIC [1] [µM] | Ratio [2] | growth inhibition (GI) (Vibrio anguillarum) | growth inhibition (GI) (Bacillus cereus) | growth inhibition (GI) (Vibrio parahaemolyticus) | growth inhibition (GI) (Micrococcus) | growth inhibition (GI) (Staphylococcus aureus) | growth inhibition (GI) (Pseudomonas putida) | growth inhibition (GI) [1] | growth inhibition (GI) (Escherichia coli)
COc1cc(C)cc(Oc2cc(C)cc(OC)c2O)c1O | > 10 | > 10 | 100 (≈ 29 µg/mL) | > 100 | 100 (≈ 29 µg/mL) | > 100 | > 100 |  |  |  |  |  |  |  |  | 
COC(=O)c1c(C)cc(Oc2cc(C)cc(O)c2)cc1O | > 10 | 5.94 | 21.7 (≈ 6.26 µg/mL) | 21.7 (≈ 6.26 µg/mL) | 10.9 (≈ 3.14 µg/mL) | 21.7 (≈ 6.26 µg/mL) | 2.71 (≈ 0.781 µg/mL) |  |  |  |  |  |  |  |  | 
COC(=O)c1c(C)c(Br)c(Oc2c(Br)c(C)c(Br)c(O)c2Br)c(Br)c1O |  |  | 9.23 (≈ 6.3 µg/mL) | > 100 | 100 (≈ 68.3 µg/mL) | > 100 | 100 (≈ 68.3 µg/mL) |  |  |  |  |  |  |  |  | 
CC(=O)Oc1cc(C)cc(Oc2cc(C)cc(O)c2)c1 |  |  | 46 (≈ 12.5 µg/mL) | 100 (≈ 27.2 µg/mL) | > 100 | 100 (≈ 27.2 µg/mL) | 100 (≈ 27.2 µg/mL) |  |  |  |  |  |  |  |  | 
CC(=O)Oc1cc(C)cc(Oc2cc(C)cc(OC(C)=O)c2)c1 |  |  | > 100 | > 100 | > 100 | > 100 | > 100 |  |  |  |  |  |  |  |  | 
CCCCCOc1cc(C)cc(Oc2cc(C)cc(O)c2)c1 |  |  | 10.4 (≈ 3.12 µg/mL) | 10.4 (≈ 3.12 µg/mL) | 20.8 (≈ 6.25 µg/mL) | 10.4 (≈ 3.12 µg/mL) | 20.8 (≈ 6.25 µg/mL) |  |  |  |  |  |  |  |  | 
CCCCCOc1cc(C)cc(Oc2cc(C)cc(OCCCCC)c2)c1 |  |  | > 100 | 100 (≈ 37.1 µg/mL) | > 100 | > 100 | > 100 |  |  |  |  |  |  |  |  | 
CCCOc1cc(C)cc(Oc2cc(C)cc(O)c2)c1 |  |  | 23 (≈ 6.26 µg/mL) | 2.87 (≈ 0.782 µg/mL) | 46 (≈ 12.5 µg/mL) | 100 (≈ 27.2 µg/mL) | 46 (≈ 12.5 µg/mL) |  |  |  |  |  |  |  |  | 
Cc1cc(O)cc(Oc2cc(C)cc(OC(=O)c3ccccc3)c2)c1 |  |  | > 100 | 18.7 (≈ 6.25 µg/mL) | > 100 | > 100 | 18.7 (≈ 6.25 µg/mL) |  |  |  |  |  |  |  |  | 
Cc1c(Br)c(O)c(Br)c(Oc2c(Br)c(C)c(Br)c(O)c2Br)c1Br |  |  | 1.11 (≈ 0.781 µg/mL) | 1.11 (≈ 0.781 µg/mL) | 1.11 (≈ 0.781 µg/mL) | 1.11 (≈ 0.781 µg/mL) | 0.556 (≈ 0.391 µg/mL) | 5 |  |  |  |  |  |  |  | 
C=CC(C)(C)[C@]1(C[C@@H]2NC(=O)[C@@]3(OC)CCCN3C2=O)C(=O)Nc2c1ccc1c2C=CC(C)(C)O1 | > 10 | > 10 |  |  |  |  |  |  | inactive | inactive | inactive | inactive | inactive | inactive | inactive | inactive
C=CC(C)(C)[C@]1(C[C@@H]2NC(=O)[C@@]3(O)CCCN3C2=O)C(=O)Nc2c1ccc1c2C=CC(C)(C)O1 | > 10 | > 10 |  |  |  |  |  |  | inactive | inactive | inactive | inactive | inactive | inactive | inactive | inactive
O=C(O)c1cn(C2CC2)c2cc(N3CCNCC3)c(F)cc2c1=O [CIPROFLOXACIN] |  |  | 0.0975 (≈ 0.0323 µg/mL) | 0.195 (≈ 0.0646 µg/mL) | 0.78 (≈ 0.258 µg/mL) | 0.195 (≈ 0.0646 µg/mL) |  |  |  |  |  |  |  |  |  | 
Cc1cc(O)cc(Oc2cc(C)cc(O)c2O)c1 [CORDYOL C] | > 10 | > 10 | 100 (≈ 24.6 µg/mL) | 100 (≈ 24.6 µg/mL) | 100 (≈ 24.6 µg/mL) | 100 (≈ 24.6 µg/mL) | 100 (≈ 24.6 µg/mL) |  |  |  |  |  |  |  |  | 
COc1cc(C)cc(Oc2cc(C)cc(OC)c2OC)c1O [CORDYOL D] | > 10 | > 10 | > 100 | > 100 | > 100 | > 100 | > 100 |  |  |  |  |  |  |  |  | 
COc1cc(C)cc(Oc2cc(C)cc(O)c2)c1 [CORDYOL E] | > 10 | > 10 | 25.6 (≈ 6.25 µg/mL) | 51.2 (≈ 12.5 µg/mL) | 51.2 (≈ 12.5 µg/mL) | 51.2 (≈ 12.5 µg/mL) | 25.6 (≈ 6.25 µg/mL) |  |  |  |  |  |  |  |  | 
C=CC(C)(C)[C@]1(C[C@@H]2NC(=O)C3=CCCN3C2=O)C(=O)Nc2c1ccc1c2C=CC(C)(C)O1 [DEHYDRONOTOAMIDE C] | > 10 | > 10 |  |  |  |  |  |  | inactive | inactive | inactive | inactive | inactive | inactive | inactive | inactive
Cc1cc(O)cc(Oc2cc(C)cc(O)c2)c1 [DIORCINOL] | > 10 | > 10 | 100 (≈ 23 µg/mL) | 100 (≈ 23 µg/mL) | 54.3 (≈ 12.5 µg/mL) | 100 (≈ 23 µg/mL) | 27.2 (≈ 6.26 µg/mL) |  |  |  |  |  |  |  |  | 
CC1(C)C=Cc2c(ccc3c2NC(=O)[C@@]32C[C@@]34NC(=O)[C@]5(CCCN5C3=O)C[C@H]4C2(C)C)O1 [NOTOAMIDE B] | > 10 | > 10 |  |  |  |  |  |  | inactive | inactive | inactive | inactive | inactive | inactive | inactive | inactive
C=CC(C)(C)[C@]1(C[C@@H]2NC(=O)[C@@H]3CCCN3C2=O)C(=O)Nc2c1ccc1c2C=CC(C)(C)O1 [NOTOAMIDE C] | > 10 | > 10 |  |  |  |  |  |  | inactive | inactive | inactive | inactive | inactive | inactive | inactive | inactive
C=CC(C)(C)[C@]1(C[C@@H]2NC(=O)[C@]3(O)CCCN3C2=O)C(=O)Nc2c1ccc1c2C=CC(C)(C)O1 [NOTOAMIDE M] | > 10 | > 10 |  |  |  |  |  |  | inactive | inactive | inactive | inactive | inactive | inactive | inactive | inactive
C=CC(C)(C)[C@]1(C[C@@H]2NC(=O)[C@]3(OC)CCCN3C2=O)C(=O)Nc2c1ccc1c2C=CC(C)(C)O1 [NOTOAMIDE Q] | > 10 | > 10 |  |  |  |  |  |  | inactive | inactive | inactive | inactive | inactive | inactive | inactive | inactive
CC1(C)C=Cc2c(ccc3c4c([nH]c23)C(C)(C)[C@@H]2C[C@]35CCCN3C(=O)[C@@]2(C4)NC5=O)O1 [STEPHACIDIN A] | > 10 | > 10 | > 100 | > 100 | > 100 | > 100 | 14.5 (≈ 6.26 µg/mL) |  |  |  |  |  |  |  |  | 
